Measured values gathered from unrelated publications.
Each line is one published result; the experiments were not run side by side. pIC50: −log10 of the molar value.
MAL12: Alpha-glucosidase MAL12 (MAL12, Saccharomyces cerevisiae S288c, UniProt P53341)

SMILES	target	test	conditions	pIC50
Cc1cccc(NC(=O)Cn2cc(CSc3nc4ccccc4cc3/C=N/NC(N)=S)nn2)c1	MAL12	enzyme activity, inhibitor	–	3.61
COc1cc(C(c2c(O)c3ccccc3oc2=O)c2c(O)c3ccccc3oc2=O)ccc1OCc1cn(CC(=O)Nc2ccccc2F)nn1	MAL12	enzyme activity, inhibitor, absorbance	–	4.21
C[C@@H]1O[C@@H](O[C@H]2[C@H](O[C@H]3CC[C@@]4(C)[C@@H](CC[C@]5(C)[C@@H]4CC=C4[C@@H]6CC(C)(C)CC[C@]6(C(=O)O[C@@H]6O[C@H](CO[C@@H]7O[C@H](CO)[C@@H](O)[C@H](O)[C@H]7O)[C@@H](O)[C@H](O)[C@H]6O)CC[C@]45C)[C@]3(C)CO)OC[C@H](O)[C@@H]2O)[C@H](O)[C@H](O)[C@H]1O	MAL12	enzyme activity, inhibitor	–	5.76
COc1cc(C(c2c(O)c3ccccc3oc2=O)c2c(O)c3ccccc3oc2=O)ccc1OCc1cn(CC(=O)Nc2ccc([N+](=O)[O-])cc2)nn1	MAL12	enzyme activity, inhibitor, absorbance	–	4.91
NC(=S)N/N=C/c1cc2ccccc2nc1SCc1cn(CC(=O)Nc2ccc(Br)cc2)nn1	MAL12	enzyme activity, inhibitor	–	3.36
COc1cc(C(c2c(O)c3ccccc3oc2=O)c2c(O)c3ccccc3oc2=O)ccc1OCc1cn(CC(=O)Nc2ccc(C)cc2C)nn1	MAL12	enzyme activity, inhibitor, absorbance	–	4.69
C[C@@H](OC(C)(C)C)[C@H](NC(=O)OCc1ccccc1)C(=O)N[C@@H](CC1CCCCC1)C(=O)NN(CCC(N)=O)C(=O)C(Cl)Cl	Replicase polyprotein 1ab, main protease (rep, Severe acute respiratory syndrome coronavirus 2, UniProt P0DTD1)	enzyme activity, inhibitor	with preincubation	7.17
COc1cc(C(c2c(O)c3ccccc3oc2=O)c2c(O)c3ccccc3oc2=O)ccc1OCc1cn(CC(=O)Nc2ccc(C)cc2)nn1	MAL12	enzyme activity, inhibitor, absorbance	–	4.39
Cc1ccccc1NC(=O)Cn1cc(CSc2nc3ccccc3cc2/C=N/NC(N)=S)nn1	MAL12	enzyme activity, inhibitor	–	3.45
CC(=O)OC[C@H]1O[C@@H](OC[C@H]2O[C@@H](OC(=O)[C@]34CCC(C)(C)C[C@H]3C3=CC[C@@H]5[C@@]6(C)CC[C@H](O[C@@H]7OC[C@H](O)[C@H](O)[C@H]7O[C@@H]7O[C@H](CO)[C@@H](O)[C@H](O)[C@H]7O)C(C)(C)[C@@H]6CC[C@@]5(C)[C@]3(C)CC4)[C@H](O)[C@@H](O)[C@@H]2O)[C@H](O)[C@@H](O)[C@@H]1O[C@@H]1O[C@@H](C)[C@H](O)[C@@H](O)[C@H]1O	MAL12	enzyme activity, inhibitor	–	6.12
CCOC(=O)[C@H]1O[C@@H]1C(=O)N[C@@H](CC(C)C)C(=O)NCCC(C)C	Cathepsin S (CTSS, Homo sapiens, UniProt P25774)	enzyme activity, inhibitor, fluorescence	–	4.72
NC(=S)N/N=C/c1cc2ccccc2nc1SCc1cn(CC(=O)Nc2ccc([N+](=O)[O-])cc2)nn1	MAL12	enzyme activity, inhibitor	–	3.25
COc1cc(C(c2c(O)c3ccccc3oc2=O)c2c(O)c3ccccc3oc2=O)ccc1OCc1cn(CC(=O)Nc2cccc(Cl)c2)nn1	MAL12	enzyme activity, inhibitor, absorbance	–	4.07
COc1ccc(NC(=O)Cn2cc(CSc3nc4ccccc4cc3/C=N/NC(N)=S)nn2)cc1	MAL12	enzyme activity, inhibitor	–	3.72
Cc1ccc2[nH]c(=O)c(CNC3CCCCC3)cc2c1	Alpha-1A adrenergic receptor (ADRA1A, Homo sapiens, UniProt P35348, I178V/M292L)	calcium signal, antagonist	–	5.79
C[C@@H]1O[C@@H](O[C@H]2[C@H](O[C@H]3CC[C@@]4(C)[C@@H](CC[C@]5(C)[C@@H]4CC=C4[C@@H]6CC(C)(C)CC[C@]6(C(=O)O[C@@H]6O[C@H](CO[C@@H]7O[C@H](CO)[C@@H](O[C@@H]8O[C@@H](C)[C@H](O)[C@@H](O)[C@H]8O)[C@H](O)[C@H]7O)[C@@H](O)[C@H](O)[C@H]6O)CC[C@]45C)[C@]3(C)CO)OC[C@H](O)[C@@H]2O)[C@H](O)[C@H](O)[C@H]1O	MAL12	enzyme activity, inhibitor	–	5.75
Nc1ncnc2c1ncn2[C@@H]1O[C@H](CO)[C@@H](O)[C@H]1O	Solute carrier family 22 member 6 (SLC22A6, Homo sapiens, UniProt Q4U2R8)	transporter uptake, inhibitor, radiometric	oocytes	< 3.00
C=C1CC[C@]2(C(=O)O[C@@H]3O[C@H](CO[C@@H]4O[C@H](CO)[C@@H](O[C@@H]5O[C@@H](C)[C@H](O)[C@@H](O)[C@H]5O)[C@H](O)[C@H]4O)[C@@H](O)[C@H](O)[C@H]3O)CC[C@]3(C)C(=CC[C@@H]4[C@@]5(C)CC[C@H](O[C@@H]6OC[C@H](O)[C@H](O)[C@H]6O[C@@H]6O[C@@H](C)[C@H](O)[C@@H](O)[C@H]6O)C(C)(C)[C@@H]5CC[C@]43C)[C@@H]2C1	MAL12	enzyme activity, inhibitor	–	6.13
Cc1cc([N+](=O)[O-])ccc1NC(=O)Cn1cc(CSc2nc3ccccc3cc2/C=N/NC(N)=S)nn1	MAL12	enzyme activity, inhibitor	–	3.51
C[C@@H]1O[C@@H](O[C@H]2[C@H](O)[C@@H](O)[C@H](OC[C@H]3O[C@@H](OC(=O)[C@]45CCC(C)(C)C[C@H]4C4=CC[C@@H]6[C@@]7(C)CC[C@H](O[C@@H]8OC[C@H](O)[C@H](O)[C@H]8O)[C@@](C)(CO)[C@@H]7CC[C@@]6(C)[C@]4(C)CC5)[C@H](O)[C@@H](O)[C@@H]3O)O[C@@H]2CO)[C@H](O)[C@H](O)[C@H]1O	MAL12	enzyme activity, inhibitor	–	5.78
Cc1ccc2oc(=O)cc(NCCO)c2c1	Alpha-1A adrenergic receptor (ADRA1A, Homo sapiens, UniProt P35348, I178V)	calcium signal, antagonist	–	3.48
